Measured values taken from paper PMC11913021 (Journal of Medicinal Chemistry, 2024).
Several values for one entry are separate records, joined by “and”; a condition that tells them apart may be missing. Identical values can stand only once.

Key:
CD24, CD47, PD-L1, CRT = experiment: Flow cytometry of “don’t eat-me” and “eat-me” signals in A549 cells; type: cell-based
HCT116 cells = experiment: WST-1 cell viability assay, HCT116; type: cell-based; conditions: read-out: IC50 of viability; HCT116, WST-1, 48 h
Method in brief: (§1)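 Cells grown in DMEM or RPMI 1640 with 10% FBS and 1% penicillin/streptomycin at 37 °C, 5% CO2. Seeded at 5 × 10^3 cells/well and held 24 h at 37 °C, then exposed to test compound for 48 h. WST-1 absorbance was read at 450 nm, in triplicate. IC50 was taken as the concentration giving 50% growth inhibition versus control.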

A549 cells [1] = experiment: Colony-forming assay; type: cell-based
Method in brief: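 Cells seeded at 500–1,000 per well; test compound added 48 h after seeding, with 48 h exposure. Medium was changed every 3 days and cultures kept 10 days. Colonies were fixed in 4% PFA for 20 min, stained with crystal violet for 30 min, and counted by image analysis.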

PLD1 [2] = biological target: T1, PLD1 (Homo sapiens, UniProt Q13393); experiment: Drug affinity responsive target stability; type: binding; conditions: DARTS with immunoblotting
T1 sequence (Q13393 1-1074): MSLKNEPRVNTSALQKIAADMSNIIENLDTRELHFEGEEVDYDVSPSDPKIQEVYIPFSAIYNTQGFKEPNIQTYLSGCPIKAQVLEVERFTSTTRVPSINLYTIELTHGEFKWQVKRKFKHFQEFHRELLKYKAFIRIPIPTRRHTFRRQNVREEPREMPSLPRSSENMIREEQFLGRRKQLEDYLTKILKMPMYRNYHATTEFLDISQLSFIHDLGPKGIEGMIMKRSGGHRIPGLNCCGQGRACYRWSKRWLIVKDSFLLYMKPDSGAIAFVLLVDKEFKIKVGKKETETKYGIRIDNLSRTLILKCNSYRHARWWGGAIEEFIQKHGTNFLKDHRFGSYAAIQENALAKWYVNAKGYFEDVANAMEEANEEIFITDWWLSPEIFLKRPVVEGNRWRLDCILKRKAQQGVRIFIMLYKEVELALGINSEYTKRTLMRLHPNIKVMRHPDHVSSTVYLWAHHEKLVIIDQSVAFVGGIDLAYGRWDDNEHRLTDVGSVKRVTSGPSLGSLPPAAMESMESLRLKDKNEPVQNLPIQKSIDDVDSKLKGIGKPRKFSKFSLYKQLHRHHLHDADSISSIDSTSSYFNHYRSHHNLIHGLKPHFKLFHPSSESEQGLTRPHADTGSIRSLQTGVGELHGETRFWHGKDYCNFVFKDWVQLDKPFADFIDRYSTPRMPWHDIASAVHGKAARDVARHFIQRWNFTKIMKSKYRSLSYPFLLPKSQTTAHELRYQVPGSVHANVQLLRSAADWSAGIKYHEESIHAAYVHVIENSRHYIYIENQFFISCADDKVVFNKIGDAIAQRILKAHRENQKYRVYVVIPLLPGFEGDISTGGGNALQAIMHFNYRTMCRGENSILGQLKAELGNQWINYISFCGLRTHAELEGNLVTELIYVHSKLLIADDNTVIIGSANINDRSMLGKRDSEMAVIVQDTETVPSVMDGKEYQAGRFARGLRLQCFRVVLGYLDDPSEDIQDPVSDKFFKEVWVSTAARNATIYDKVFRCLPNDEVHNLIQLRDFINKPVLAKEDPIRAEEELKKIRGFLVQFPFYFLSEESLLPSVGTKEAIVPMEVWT
Method in brief: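 A549 cells lysed in buffer with protease and phosphatase inhibitors. Cleared supernatant incubated with test compound for 1 h at RT, then digested with Pronase for 10 min at RT. Digestion stopped with SDS loading buffer and boiling at 100 °C for 5 min. PLD1 was detected by immunoblot, with β-tubulin as control.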

Calu6 lung cancer cells = experiment: WST-1 cell viability assay, Calu6; type: cell-based; conditions: read-out: IC50 of viability; Calu6, WST-1, 48 h
Method in brief: as §1

LLC lung cancer cells = experiment: LLC tumor model in immune-deficient nude mice; type: in vivo, mouse; conditions: immune-deficient nude mice injected with LLC cells
A549 cells [3] = experiment: WST-1 cell viability assay, A549; type: cell-based; conditions: read-out: IC50 of viability; A549, WST-1, 48 h
Method in brief: as §1

L425A mutant PLD1 = biological target: T2, L425A mutant PLD1 (Homo sapiens, UniProt Q13393, L425A); experiment: PLD activity assay in L425A mutant PLD1-transfected cells; type: cell-based
T2 sequence (Q13393 1-1036 isoform Q13393-2 L425A): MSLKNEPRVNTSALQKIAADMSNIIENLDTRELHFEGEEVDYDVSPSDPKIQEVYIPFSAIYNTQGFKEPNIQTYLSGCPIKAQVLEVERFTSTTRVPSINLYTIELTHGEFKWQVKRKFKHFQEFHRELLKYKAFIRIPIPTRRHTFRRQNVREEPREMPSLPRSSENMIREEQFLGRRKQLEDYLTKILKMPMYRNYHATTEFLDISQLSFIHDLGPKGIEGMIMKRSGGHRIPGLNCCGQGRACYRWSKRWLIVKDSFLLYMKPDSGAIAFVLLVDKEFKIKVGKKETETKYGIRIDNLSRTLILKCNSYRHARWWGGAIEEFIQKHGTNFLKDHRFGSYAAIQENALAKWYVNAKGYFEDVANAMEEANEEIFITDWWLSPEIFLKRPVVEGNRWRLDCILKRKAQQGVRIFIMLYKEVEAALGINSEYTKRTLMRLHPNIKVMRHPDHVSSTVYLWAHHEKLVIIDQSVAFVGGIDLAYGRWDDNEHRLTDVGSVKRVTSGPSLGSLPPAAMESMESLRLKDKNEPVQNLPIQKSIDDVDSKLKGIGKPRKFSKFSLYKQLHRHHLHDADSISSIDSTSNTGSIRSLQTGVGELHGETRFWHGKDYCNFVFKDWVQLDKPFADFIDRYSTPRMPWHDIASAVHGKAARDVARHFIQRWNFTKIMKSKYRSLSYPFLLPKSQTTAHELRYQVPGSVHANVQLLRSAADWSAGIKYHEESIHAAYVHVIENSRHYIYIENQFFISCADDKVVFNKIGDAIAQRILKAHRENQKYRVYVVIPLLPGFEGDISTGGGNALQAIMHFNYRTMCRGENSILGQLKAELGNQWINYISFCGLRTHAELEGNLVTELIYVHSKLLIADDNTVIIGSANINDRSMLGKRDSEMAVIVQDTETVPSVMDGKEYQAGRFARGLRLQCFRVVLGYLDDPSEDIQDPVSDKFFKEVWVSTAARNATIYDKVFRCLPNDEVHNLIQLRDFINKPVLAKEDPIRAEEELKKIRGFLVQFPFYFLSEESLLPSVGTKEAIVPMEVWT

PLD1 [4] = biological target: T1, PLD1; experiment: PLD activity in PLD1-overexpressing A549 cells; type: cell-based

Substance: N-(3,5-Bis(trifluoromethyl)phenyl)-3-(1H-indol-3-yl)propanamide [3r]
- expression of “don’t eat-me” signals (CD24, CD47, PD-L1, CRT): reduced
- expression of “eat-me” signals (CD24, CD47, PD-L1, CRT): enhanced
- IC50 (HCT116 cells): 29 µM and 29.1 µM
- colony formation (A549 cells [1]): significantly inhibited
- stability of PLD1 against Pronase (PLD1 [2]): increased stability
- IC50 (Calu6 lung cancer cells): 19 µM
- tumor formation (LLC lung cancer cells): significantly suppressed
- IC50 (A549 cells [3]): 18 µM and 18.4 µM
- PLD activity (L425A mutant PLD1): significantly suppressed
- PLD1 activity (PLD1 [4]): selectively suppressed
